Active and inactive are the calls of the source. No cut-off for these calls is given here.
Key:
[1] = biological target: T1, Caspase-6 (Homo sapiens) (UniProt P55212); assay: Inhibition of human recombinant caspase-6 assessed as Ac-VEID-AMC conversion to 7-amino-4-methylcoumarin incubated for 10 mins prior to substrate addition measured after 10 mins by spectrophotometric analysis
T1 sequence (whole entry): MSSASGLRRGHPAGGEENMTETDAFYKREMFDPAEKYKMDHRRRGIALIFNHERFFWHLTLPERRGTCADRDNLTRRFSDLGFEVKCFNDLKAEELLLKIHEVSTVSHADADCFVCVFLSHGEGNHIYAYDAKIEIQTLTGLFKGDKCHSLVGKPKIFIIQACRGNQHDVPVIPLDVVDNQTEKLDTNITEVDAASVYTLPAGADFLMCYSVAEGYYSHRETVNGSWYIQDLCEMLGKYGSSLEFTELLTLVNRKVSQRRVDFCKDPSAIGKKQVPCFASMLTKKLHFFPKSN
Method in brief: (§1)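 Recombinant caspase diluted to 0.5 unit per assay (500 pmol substrate converted in 60 min), preincubated 10 min at 37 °C in reaction buffer with inhibitor in DMSO at single final concentrations spanning 5 pM to 500 μM. Peptide substrate then added (final 10 μM) and reacted 10 min. IC50 obtained by nonlinear regression.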

[2] = biological target: T2, Caspase-7 (Homo sapiens, UniProt P55210); assay: Inhibition of human recombinant caspase-7 assessed as Ac-DEVD-AMC conversion to 7-amino-4-methylcoumarin incubated for 10 mins prior to substrate addition measured after 10 mins by spectrophotometric analysis; method in brief: as §1
T2 sequence (P55210 whole entry): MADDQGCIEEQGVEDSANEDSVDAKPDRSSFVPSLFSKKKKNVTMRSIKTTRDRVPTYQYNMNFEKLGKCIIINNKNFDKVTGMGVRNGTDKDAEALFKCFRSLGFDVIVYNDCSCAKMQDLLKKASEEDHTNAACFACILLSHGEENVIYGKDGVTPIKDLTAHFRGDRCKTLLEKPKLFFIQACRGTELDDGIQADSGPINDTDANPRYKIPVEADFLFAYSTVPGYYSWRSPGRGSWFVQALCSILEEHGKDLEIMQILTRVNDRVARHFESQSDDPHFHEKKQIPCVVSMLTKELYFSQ

[3] = biological target: T3, Caspase-1 (Homo sapiens) (UniProt P29466); assay: Inhibition of human recombinant caspase-1 assessed as Ac-YVAD-AMC conversion to 7-amino-4-methylcoumarin incubated for 10 mins prior to substrate addition measured after 10 mins by spectrophotometric analysis; method in brief: as §1
T3 sequence (whole entry): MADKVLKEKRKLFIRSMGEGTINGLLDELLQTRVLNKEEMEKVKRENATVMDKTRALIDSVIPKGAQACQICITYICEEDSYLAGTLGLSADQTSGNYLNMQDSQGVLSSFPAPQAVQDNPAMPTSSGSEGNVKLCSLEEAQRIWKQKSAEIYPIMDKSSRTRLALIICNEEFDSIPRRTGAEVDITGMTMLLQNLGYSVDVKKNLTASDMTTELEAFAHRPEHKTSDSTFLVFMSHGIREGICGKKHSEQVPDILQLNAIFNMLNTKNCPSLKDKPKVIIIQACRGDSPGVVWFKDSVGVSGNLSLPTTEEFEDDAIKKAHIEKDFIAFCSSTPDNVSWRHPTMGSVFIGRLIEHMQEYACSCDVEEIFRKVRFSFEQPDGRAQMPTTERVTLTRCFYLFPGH

[4] = biological target: T4, Caspase-3 (Homo sapiens, UniProt P42574); assay: Inhibition of human recombinant caspase-3 assessed as Ac-DEVD-AMC conversion to 7-amino-4-methylcoumarin incubated for 10 mins prior to substrate addition measured after 10 mins by spectrophotometric analysis; method in brief: as §1
T4 sequence (P42574 whole entry): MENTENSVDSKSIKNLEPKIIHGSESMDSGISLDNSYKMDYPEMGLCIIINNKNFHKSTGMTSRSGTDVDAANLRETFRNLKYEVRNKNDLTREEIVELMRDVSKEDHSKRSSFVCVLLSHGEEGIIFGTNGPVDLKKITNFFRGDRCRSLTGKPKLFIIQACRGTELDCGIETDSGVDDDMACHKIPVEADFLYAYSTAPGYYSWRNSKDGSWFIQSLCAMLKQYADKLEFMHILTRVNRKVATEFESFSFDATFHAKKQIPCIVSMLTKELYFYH

[5] = tested on: Intestine; assay: Biodistribution in mouse intestine at 9.8 MBq, iv after 6 to 96 mins by PET/CT analysis; assay type: ADME, organism-based; conditions: in vivo
Method in brief: (§2)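 Wild-type mice given tracer by tail vein injection through a pump-driven saline flush (300 μL/min) while PET list-mode acquisition started. CT-defined 3D volumes of interest over organs transferred to coregistered PET data. Uptake expressed as percentage injected dose: counts per mL in VOI divided by total counts in mouse, times 100% ID/mL.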

[6] = tested on: Blood; assay: Biodistribution in mouse blood at 9.8 MBq, iv up to 30 mins by PET/CT analysis; assay type: ADME, organism-based; conditions: in vivo, 0.5 h; method in brief: as §2
[7] = tested on: Mus musculus; assay: Biodistribution in mouse gall bladder at 9.8 MBq, iv after 6 to 96 mins by PET/CT analysis; assay type: ADME, organism-based; conditions: in vivo; method in brief: as §2
[8] = tested on: Liver; assay: Biodistribution in mouse liver at 9.8 MBq, iv after 6 mins by PET/CT analysis; assay type: ADME, organism-based; conditions: in vivo, 0.1 h; method in brief: as §2
[9] = tested on: Kidney; assay: Biodistribution in mouse kidney at 9.8 MBq, iv after 6 mins by PET/CT analysis; assay type: ADME, organism-based; conditions: in vivo, 0.1 h; method in brief: as §2
[10] = tested on: Heart; assay: Biodistribution in mouse heart at 9.8 MBq, iv after 36 seconds by PET/CT analysis; assay type: ADME, organism-based; conditions: in vivo, 0.01 h; method in brief: as §2
[11] = tested on: Mus musculus; assay: Biodistribution in mouse urinary bladder at 9.8 MBq, iv after 6 to 96 mins by PET/CT analysis; assay type: ADME, organism-based; conditions: in vivo; method in brief: as §2
[12] = tested on: Lung; assay: Biodistribution in mouse lung at 9.8 MBq, iv after 36 seconds by PET/CT analysis; assay type: ADME, organism-based; conditions: in vivo, 0.01 h; method in brief: as §2

| inhibition [1] | IC50 [2] [nM] | inhibition [3] | IC50 [4] [nM] | Drug uptake [5] | Drug uptake [6] | Drug uptake [7] | Drug uptake [8] [%ID/ml] | Drug uptake [9] [%ID/ml] | Drug uptake [10] [%ID/ml] | Drug uptake [11] | Drug uptake [12] [%ID/ml] | SMILES |
| --- | --- | --- | --- | --- | --- | --- | --- | --- | --- | --- | --- | --- |
| Active | 0.951 | Active | 11.8 | – | – | – | – | – | – | – | – | COC[C@@H]1CCCN1S(=O)(=O)c1ccc2c(c1)C(=O)C(=O)N2CC[C@H](F)CO |
| Active | 296 | Active | 25.9 | – | – | – | – | – | – | – | – | COC[C@@H]1CCCN1S(=O)(=O)c1ccc2c(c1)C(=O)C(=O)N2CC[C@@H](O)CF |
| Active | 128 | Active | 187 | – | – | – | – | – | – | – | – | COC[C@@H]1CCCN1S(=O)(=O)c1ccc2c(c1)C(=O)C(=O)N2CC[C@@H](O)CO |
| Active | 103 | Active | 106 | – | – | – | – | – | – | – | – | COC[C@@H]1CCCN1S(=O)(=O)c1ccc2c(c1)C(=O)C(=O)N2CC[C@H](O)CO |
| Active | 27 | Active | 23.3 | – | – | – | – | – | – | – | – | COC[C@@H]1CCCN1S(=O)(=O)c1ccc2c(c1)C(=O)C(=O)N2CC[C@H](O)CF |
| – | – | – | – | Active | Active | Active | 12 | 5.2 | 3.6 | Active | 3 | COC[C@@H]1CCCN1S(=O)(=O)c1ccc2c(c1)C(=O)C(=O)N2CC[C@@H](O)C[18F] |
| Active | 71 | Active | 56 | – | – | – | – | – | – | – | – | COC[C@@H]1CCCN1S(=O)(=O)c1ccc2c(c1)C(=O)C(=O)N2CC[C@@H](F)CO |

Source: ChEMBL document CHEMBL2380291, “Synthesis, 18F-radiolabeling, and in vivo biodistribution studies of N-fluorohydroxybutyl isatin sulfonamides using positron emission tomography” (J Med Chem, 2013)
